A selection: hits, their analogues and other compounds. The true share with any hit is near 5.5%.
Cl transport mod – modulates chloride dependent transport by human KCC2. Q9H2X9. KCC2 cells, thallium flux FluoZin-2 fluorescence. B-score of Tl+ flux slope (higher = more flux/activation; lower = inhibition) at 10 µM. 2.2% of 190,000 active;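 active = thallium flux slope and its plate-corrected score both differing from the plate sample mean at a set confidence after two filtering rounds, in either direction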;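 also: slope of fluorescence scaled to starting intensity during 10 to 20 s after thallium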
Target sequence (Q9H2X9 whole entry, looked up): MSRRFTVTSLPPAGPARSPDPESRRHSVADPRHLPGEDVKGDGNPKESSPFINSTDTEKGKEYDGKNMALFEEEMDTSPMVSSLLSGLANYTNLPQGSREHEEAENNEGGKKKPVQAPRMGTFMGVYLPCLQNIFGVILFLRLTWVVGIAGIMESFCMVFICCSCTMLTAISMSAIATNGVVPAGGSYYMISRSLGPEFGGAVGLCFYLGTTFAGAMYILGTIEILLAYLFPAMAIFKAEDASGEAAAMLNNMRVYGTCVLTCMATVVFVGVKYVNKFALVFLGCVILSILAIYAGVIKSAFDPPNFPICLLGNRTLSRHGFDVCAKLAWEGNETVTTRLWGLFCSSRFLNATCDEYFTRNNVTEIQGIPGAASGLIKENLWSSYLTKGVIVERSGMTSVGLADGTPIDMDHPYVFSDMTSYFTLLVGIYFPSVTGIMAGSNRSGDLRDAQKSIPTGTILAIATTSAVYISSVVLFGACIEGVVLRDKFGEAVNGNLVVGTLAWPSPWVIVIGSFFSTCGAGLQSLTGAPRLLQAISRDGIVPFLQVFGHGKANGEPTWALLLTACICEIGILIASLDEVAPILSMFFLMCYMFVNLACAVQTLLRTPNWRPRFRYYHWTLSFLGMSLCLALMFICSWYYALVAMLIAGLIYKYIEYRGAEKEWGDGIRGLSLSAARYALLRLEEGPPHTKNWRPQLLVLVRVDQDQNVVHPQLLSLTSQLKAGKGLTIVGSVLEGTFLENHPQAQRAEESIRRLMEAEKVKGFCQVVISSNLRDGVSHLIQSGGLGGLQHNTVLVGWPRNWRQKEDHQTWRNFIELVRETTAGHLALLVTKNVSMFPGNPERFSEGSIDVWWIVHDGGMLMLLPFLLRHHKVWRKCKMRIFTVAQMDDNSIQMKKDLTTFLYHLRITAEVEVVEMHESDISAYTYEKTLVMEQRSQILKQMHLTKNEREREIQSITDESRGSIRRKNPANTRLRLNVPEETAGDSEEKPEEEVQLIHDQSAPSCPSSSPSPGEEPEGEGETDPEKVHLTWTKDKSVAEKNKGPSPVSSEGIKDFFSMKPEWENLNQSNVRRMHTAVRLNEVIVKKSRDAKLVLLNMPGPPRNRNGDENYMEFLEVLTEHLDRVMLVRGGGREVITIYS
RAM network inh – yeast RAM network inhibition; S. cerevisiae dse1pr::URA3 reporter, 5-FOA growth OD615, 2 d; analog-sensitive cbk1-as2 kinase mutant strain; inhibition, % at 50 µM; 1.8% of 190,000 active;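 active = inhibition above a set limit, 3 SD over mean compound inhibition, cut at about 8.4% in these data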;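 also: 0% = DMSO-only wells with no growth and 100% = 10 µM 1-NA-PP1 full growth; inhibition rescues growth on 5-FOA so higher OD means more RAM inhibition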
Yeast lifespan up – extends the lifespan of yeast | inhibition of the nicotinamide effect, % at 10 µM | S. cerevisiae growth with nicotinamide, OD615; deaD strain in restrictive glucose medium | AID 775 | 0.68% of 130,000 active;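 active = inhibition above a set limit, placed 3 SD over the median of all compounds, cut at about 26% in these data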;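 also: 0% = nicotinamide-treated wells and 100% = cells grown without nicotinamide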
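Assay system: engineered S. cerevisiae DeaD replicative-lifespan strain, galactose-grown log-phase cells; Buffer or medium: CSMM-D glucose medium, restrictive; Probe or stimulus: nicotinamide 1.5 mM; Compound: single dose 10 µM compound, 0.25% DMSO; Schedule: 4 h preincubation then 48 h treatment at 30 °C; Technique: OD615 measurement.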
BB579 growth dn – reduces growth of yeast BB579 in restrictive medium; S. cerevisiae BB579 growth, OD615, 48 h; inhibition, % at 10 µM; 0.51% of 140,000 active; AID 804;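 active = inhibition above a set limit, 3 SD over the mean compound inhibition, cut at about 44% in these data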
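Material: Saccharomyces cerevisiae DeaD strain BB579, replicative lifespan model yeast; buffer or medium: CSMM-D restrictive synthetic medium containing dextrose (glucose); compound: 10 µM single dose, DMSO 0.25%; timing: 48 h compound exposure at 30 °C after 4 h preincubation; signal: turbidity as optical density at 615 nm; benchmarks: positive control amphotericin B 10 µg/mL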
WT yeast gro inh – growth inhibition of WT yeast, mitochondrial fusion screen; mitochondrial fusion phenotypic screen, WT strain; 2.1% of 190,000 active; AID 1362; inhibition, % at 10 µM; in the data active = inhibition above about 58%; tested in S. cerevisiae
* hit, by the source's call; i = inactive; . = no result given.

SMILES	Cl transport mod	RAM network inh	Yeast lifespan up	BB579 growth dn	WT yeast gro inh
C=CCn1c(-c2ccc(OC)cc2)csc1=Nc1c(C)n(C)n(-c2ccccc2)c1=O	0.33	2	100*	-38	6
O=C(COC(=O)c1cc(S(=O)(=O)N2CCCCC2)ccc1N1CCOCC1)NCCc1ccc(F)cc1	.	-1	.	.	-7
Cc1cc(NC(=O)C2CC(c3ccc(F)cc3)=NO2)n(-c2ccccc2)n1 (configuration not stated)	.	0	-11	3	13
O=C(Cn1nnc2ccccc2c1=O)N[C@@H](Cc1ccccc1)C(=O)O	0.069	.	.	.	.
S=C(NCc1ccco1)Nc1ccc(Oc2ccccc2)cc1	-2	2	.	.	67*
O=C(COC(=O)Cc1ccc(Cl)cc1Cl)Nc1ccc(OC(F)F)cc1	-0.9	10*	-7	-8	30
COc1ccc(-c2[nH]ncc2-c2ccc(Cl)cc2)c(O)c1	.	-2	-37	73*	-4
Cc1ccc(-n2c(Cl)c(Cl)nc(Cl)c2=O)cc1	-1.7	0	-9	100*	62
S=C(Nc1ccc(Nc2ccccc2)cc1)N1CCN(c2ncccn2)CC1	-0.013	7	.	.	1
CCOC(=O)/C(=C\c1ccc(OC(F)F)cc1)C1=Nn2c(nnc2-c2ccc(Cl)cc2)SC1	-0.54	3	-1	2	71*
Cc1cc(C)c2c(N=NN(C)C)[nH]nc2n1	0.37	0	-8	73*	8
Cc1c(C)c2cc(Cl)c(O)c(CN3CCN(C)CC3)c2oc1=O	.	-1	-7	-16	7
Cc1onc(-c2ccccc2)c1C(=O)Nc1sc2c(c1C#N)CCC2	-0.24	2	-10	-21	26
COc1ccc(CN(C)C2c3ccccc3-c3ccccc32)cc1	0.61	1	-1	-12	69*
COc1ccccc1N1CCN(C(=O)c2ccc3[nH]c4c(c3c2)CC(C)CC4)CC1 (configuration not stated)	0.41	5	3	-27	72*
c1cncc(-c2noc(C34CC5CC(CC(C5)C3)C4)n2)c1	.	-2	2	-48	13
CN(C[C@H](Cc1ccccc1)N(C[C@H](c1ccccc1)N(CCc1ccccc1)N=O)N=O)N=O	-0.085	8.8*	.	.	16
COc1ccccc1-c1c(C)nn2c(N3CCCCCC3)cc(C)nc12	-1.2	2	-7	6	61*
COc1ccc(CCn2c(-c3cc([N+](=O)[O-])cc([N+](=O)[O-])c3)nc3nc4ccccc4nc32)cc1OC	-1.3	3	3	-9	10
CCc1ccc(NC(=S)NNC(=O)c2ccccc2OC(F)F)cc1	18*	-1	-5	-23	6
COc1ccc2[nH]cc(CCNS(=O)(=O)c3ccc(C)cc3)c2c1	-1.5	.	.	.	.
COC(=O)c1c(NC(=O)CSc2nnc3ccccn23)sc2c1CCC2	-0.49	2	-2	-26	11
CC1(C)OC(=CC=Nc2ccc(Cl)cc2)OC1(C)C	-0.33	.	.	.	.
O=C(Nc1ccc(S(=O)(=O)NC2=NCCCCC2)cc1)c1ccc2ccccc2n1	0.28	3	.	.	-7
O=[N+]([O-])c1ccc(-c2cn(-c3ccccc3)c(=S)[nH]2)cc1	3.5	10*	5	-48	-7
SMILES	Cl transport mod	RAM network inh	Yeast lifespan up	BB579 growth dn	WT yeast gro inh
COc1ccc(OC)c(/C(O)=C/C(=O)C(=O)Nc2ccccc2OC)c1	1.2	3	-1	-20	5
O=C1CN(C(=O)CSc2nc3ccccc3c(=O)n2Cc2ccc(F)cc2)c2ccccc2N1	19*	4	1	-33	-32
CC(=O)Nc1nc(COc2ccc3ccccc3c2)cs1	.	2	-9	-26	-4
Cc1ccc(-c2nn(CCC(=O)NN3CCOCC3)c(=O)c3ccccc23)cc1	-0.46	.	.	.	.
Cc1ccccc1NC(=O)c1ccc(N/N=C/c2ccccc2O)c([N+](=O)[O-])c1	0.44	8.7*	-2	-37	-17
CCOc1ccc(C2=NNC(c3cccs3)=Nc3ccc(OCC)cc32)cc1	-0.92	1	47*	-48	-8
CCc1noc(C)c1C(=O)N1CCCC(CCC(=O)NCc2ccc(F)c(F)c2)C1 (configuration not stated)	0.015	2	.	.	11
CCOCCCNc1nc2c(C)cccn2c(=O)c1/C=C1\SC(=S)N(CC(C)C)C1=O	-0.65	8	1	-64	6
O=C(CCSCCC(=O)Nc1ccccc1F)Nc1ccccc1F	1.2	2	-1	-16	14
N#Cc1ccccc1Sc1ccccc1C(=O)Nc1ccc(Br)cc1	-0.76	6	-8	-27	77*
CC1CCc2nc(NC(=O)CN3CCN(c4ccc(F)cc4)CC3)sc2C1 (configuration not stated)	-0.77	0	-5	-65	67*
CCOc1ccc(-n2c3nc4ccccc4nc3c3c(=O)n(Cc4ccco4)cnc32)cc1	2.8*	.	.	.	.
COc1ccc(-c2cc(C(F)F)n3ncc(C(=O)Nc4cccc(S(=O)(=O)N5CCOCC5)c4)c3n2)cc1	0.44	7	.	.	-2
Cc1cc(C(=O)CSc2nnnn2C)c(C)n1-c1ccc2c(c1)OCCO2	0.81	2	-3	-9	17
Cc1ccc(C(=O)Nc2nc3n(n2)C(c2ccccc2)CC(=O)N3)cc1 (configuration not stated)	-0.036	.	.	.	.
c1ccc(Cc2nc(-c3ccccn3)no2)cc1	-1.2	1	-9	-40	-4
Cc1cc(C)nc(N2CCCC(C(=O)NCc3cccs3)C2)n1 (configuration not stated)	.	1	-18	-8	70*
O=C(Oc1cccc(Nc2ncnc3ccccc23)c1)c1ccccc1Cl	.	0	-2	-51	59*
O=C1NCCCCC1NS(=O)(=O)c1ccc(F)c(F)c1 (configuration not stated)	0.77	.	.	.	.
O=C(Nc1nnc(-c2ccccc2)o1)c1cc(Cl)sc1Cl	60*	1	5	-23	60
COc1ccc(CCC(=O)OCC(=O)Nc2ccccc2OC(F)F)cc1OC	-0.51	4	.	.	8
Cc1ccc(CN=c2c([N+](=O)[O-])nn(-c3cccc(C)c3)n2O)cc1	-0.63	1	.	.	24
O=C(COC(=O)C12CC3CC(CC(C3)C1)C2)NC12CC3CC(CC(C3)C1)C2	0.32	2	7	-39	80*
COc1cccc(Nc2ncnc3ccccc23)c1	-0.91	1	-12	5	0
Nn1cnnc1SCC(=O)Nc1ccc2c(c1)OCO2	0.032	-1	.	.	3
COc1cccc(Nc2nc3ccc(OC)cc3s2)c1	-2	-2	.	.	23
COc1ccc2nc(NC(=O)C3COc4ccccc4O3)sc2c1 (configuration not stated)	1.1	1	-8	-11	44
CCCCOC(=O)c1ccc(NC(=S)NC(=O)c2c(Br)c(C)nn2C)cc1	29*	7	8	-58	-6
Cc1ccc([N+](=O)[O-])cc1NC(=S)NC(=O)CC(C)(C)C	.	7	-7	-46	68*
